We go through one compound from ChEMBL document CHEMBL3769318, “The Rational Design of Selective Benzoxazepin Inhibitors of the α-Isoform of Phosphoinositide 3-Kinase Culminating in the Identification of (S)-2-((2-(1-Isopropyl-1H-1,2,4-triazol-5-yl)-5,6-dihydrobenzo[f]imidazo[1,2-d][1,4]oxazepin-9-yl)oxy)propanamide (GDC-0326)” (J Med Chem, 2016).

Series [1] is described as follows: Plasma protein binding in Cynomolgus monkey at 5 uM after 4 hrs by LC-MS/MS analysis. It is filed as ADME, cell-free, Macaca fascicularis. The following applies: read-out: PPB (converted). The method in brief: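 Equilibrium dialysis of pooled plasma (n ≥ 3) spiked with compound at 5 µM total against PBS pH 7.4, 37 °C, 5% CO2, for 4 h; plasma and buffer concentrations measured by LC-MS/MS; percent unbound calculated as buffer/plasma ×100.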

A short description of series [2]: Antitumor activity against human MCF7-neo/Her2 cells xenografted in mouse assessed as tumor growth inhibition at 0.78 mg/kg, po qd for 21 days. The following applies: 504 h, read-out: TGI. It is filed as functional. Put shortly:
(§1)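 MCF7-neo/HER2 breast cancer xenografts grown in nude mice; daily oral dosing for 21 days in 0.5% methylcellulose/0.2% Tween-80 vehicle at 0.78–25 mg/kg, 10 animals per group; fitted tumor volumes compared against vehicle-treated mice to give tumor growth inhibition.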
(Xenograft models place foreign cells or tissue in a host animal.)

A short description of series [3]: Antitumor activity against human MCF7-neo/Her2 cells xenografted in mouse assessed as tumor growth inhibition at 1.56 mg/kg, po qd for 21 days. It is filed as functional. The conditions noted are these: 504 h, read-out: TGI. Put shortly: as §1
Series [4] in a line: Antitumor activity against human MCF7-neo/Her2 cells xenografted in mouse assessed as tumor growth inhibition at 3.25 mg/kg, po qd for 21 days. The following applies: 504 h, read-out: TGI. It is filed as functional. Put shortly: as §1
Series [5] can be described thus: Antitumor activity against human MCF7-neo/Her2 cells xenografted in mouse assessed as tumor growth inhibition at 6.25 mg/kg, po qd for 21 days. It is filed as functional. The conditions noted are these: 504 h, read-out: TGI. The method in brief: as §1
Series [6] in a line: Antitumor activity against human KPL4 cells xenografted in SCID beige mouse assessed as tumor growth inhibition at 1.56 mg/kg, po qd for 21 days. It is filed as functional. The conditions noted are these: 504 h, read-out: TGI. Put shortly: (§2)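 KPL-4 breast cancer xenografts grown in scid beige mice; oral dosing once daily for 21 days in MCT vehicle (0.5% methylcellulose/0.2% Tween-80) at 0.78–25 mg/kg, 10 animals per group; tumor volumes fitted and tumor growth inhibition calculated versus vehicle-treated mice.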

Series [7] can be described thus: Antitumor activity against human KPL4 cells xenografted in SCID beige mouse assessed as tumor growth inhibition at 6.25 mg/kg, po qd for 21 days. It is filed as functional. The following applies: 504 h, read-out: TGI. Put shortly:
as §2

Series [8] concerns KPL4. Briefly: Antitumor activity against human KPL4 cells xenografted in po dosed SCID beige mouse assessed as tumor growth inhibition administered daily for 21 days. It is filed as functional, organism-based. The method in brief: as §2
The target of series [9] is Cytochrome P450 2C9 (Homo sapiens, UniProt P11712). The series is described as follows: Inhibition of CYP2C9 (unknown origin). It is filed as ADME.
The nature of series [10]: Antiproliferative activity against human PC3 cells after 4 days by luminescence plate reader method. The following applies: PC-3, 96 h. It is filed as functional, cell-based.
Series [11] is described as follows: Oral bioavailability in Sprague-Dawley rat at 5 mg/kg. It is filed as ADME, organism-based. The conditions noted are these: in vivo. The method in brief: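 Male Sprague-Dawley rats dosed PO at 5 mg/kg in 0.5% methylcellulose/0.2% Tween 80 (MCT); the IV reference arm was 1 mg/kg in 60% PEG400/10% ethanol.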
Series [12] is described as follows: Volume of distribution at steady state in Cynomolgus monkey at 1 mg/kg, iv. The conditions noted are these: in vivo, read-out: Vdss. It is filed as ADME, organism-based, Macaca fascicularis.
Series [13] can be described thus: Cmax in Cynomolgus monkey at 2 mg/kg, po. The conditions noted are these: in vivo. On the set-up: dose 2 mg/kg, route oral. It is filed as ADME, organism-based, Macaca fascicularis. Put shortly: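 Single oral dose at 2 mg/kg in 0.5% methylcellulose with 0.2% Tween 80, given to beagle dogs or male cynomolgus monkeys; the IV reference was 1 mg/kg in 60% PEG400/10% ethanol.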

The structures appear in SMILES notation.

Sequence of Cytochrome P450 2C9 (P11712 whole entry): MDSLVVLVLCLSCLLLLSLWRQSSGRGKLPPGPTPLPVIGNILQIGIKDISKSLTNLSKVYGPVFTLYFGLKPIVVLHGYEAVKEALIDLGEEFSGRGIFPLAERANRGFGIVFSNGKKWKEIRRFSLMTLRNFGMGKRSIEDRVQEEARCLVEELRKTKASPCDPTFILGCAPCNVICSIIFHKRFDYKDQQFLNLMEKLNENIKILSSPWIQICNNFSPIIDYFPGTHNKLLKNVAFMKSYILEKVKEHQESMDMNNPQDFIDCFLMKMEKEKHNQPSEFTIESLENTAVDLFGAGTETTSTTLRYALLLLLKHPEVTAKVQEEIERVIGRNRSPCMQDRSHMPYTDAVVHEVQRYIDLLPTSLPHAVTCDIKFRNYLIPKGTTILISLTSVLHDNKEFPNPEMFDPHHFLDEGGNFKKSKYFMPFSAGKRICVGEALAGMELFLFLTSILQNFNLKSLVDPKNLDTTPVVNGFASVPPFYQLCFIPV

Regarding `CC(C)n1ncnc1-c1cn2c(n1)-c1ccc(O[C@@H](C)C(N)=O)cc1OCC2`, the fraction unbound at 4 h, 5 µM in [1] was 0.61. For the same compound, the inhibition in vivo at 0.78 mg/kg in series [2] amounted to 73%. Moreover, the inhibition in vivo at 1.56 mg/kg in series [3] was determined as 79%; in series [6] it was 97%. Also, the inhibition in vivo at 3.25 mg/kg in series [4] worked out at 83%. The results for the inhibition in vivo at 6.25 mg/kg in [5] and in series [7] were 101% and 122%, respectively. Besides, the Activity result in series [8] was “Dose-dependent effect”. The 50% inhibitory concentration (IC50) (usually the concentration that gives 50% inhibition) in [9] is above 10000 nM. In addition, in series [10], the concentration for a half-maximal effect (EC50) (usually the concentration at which the effect is half-maximal) was 2200 nM. Moreover, in series [11], the bioavailability stood at 120%. Also, in series [12], the Vd amounted to 1.5 L/kg. The Cmax (usually the highest concentration seen after dosing) in series [13] was found to be 1500 nM.
